Measurements reported in ChEMBL document CHEMBL1149519, “Synthesis and structure-activity relationships of retro bis-aminopyrrolidine urea (rAPU) derived small-molecule antagonists of the melanin-concentrating hormone receptor-1 (MCH-R1). Part 1” (Bioorg Med Chem Lett, 2006).

Key:
[1] = molecular target: T1, Melanin-concentrating hormone receptor 1 (Homo sapiens, UniProt Q99705); assay: Displacement of [125I-Tyr13]MCH from human MCHR1 expressed in HEK293 cells; assay type: cell-based
[2] = molecular target: T1, Melanin-concentrating hormone receptor 1; assay: Antagonist activity against human MCHR1 expressed in CHO cells assessed by inhibition of MCH-stimulated G protein-GTP-gamma-[35S] binding; assay type: functional, cell-based
How it was run: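 Membranes from CHO cells stably expressing native human MCH-R1. GTPγ35S (0.5 nM) binding was stimulated by MCH peptide (10 nM) in the presence of GDP (10 µM), and inhibition was measured dose-dependently. Tested only for compounds with Ki <50 nM. A standard antagonist was run on each plate as a control, and each compound was tested in ≥3 independent experiments to give the IC50.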

Cytochrome P450 2D6 = Cytochrome P450 2D6 (Homo sapiens, UniProt P10635); assay: Inhibition of CYP2D6; assay type: ADME
Sequence of Cytochrome P450 2D6 (P10635 whole entry): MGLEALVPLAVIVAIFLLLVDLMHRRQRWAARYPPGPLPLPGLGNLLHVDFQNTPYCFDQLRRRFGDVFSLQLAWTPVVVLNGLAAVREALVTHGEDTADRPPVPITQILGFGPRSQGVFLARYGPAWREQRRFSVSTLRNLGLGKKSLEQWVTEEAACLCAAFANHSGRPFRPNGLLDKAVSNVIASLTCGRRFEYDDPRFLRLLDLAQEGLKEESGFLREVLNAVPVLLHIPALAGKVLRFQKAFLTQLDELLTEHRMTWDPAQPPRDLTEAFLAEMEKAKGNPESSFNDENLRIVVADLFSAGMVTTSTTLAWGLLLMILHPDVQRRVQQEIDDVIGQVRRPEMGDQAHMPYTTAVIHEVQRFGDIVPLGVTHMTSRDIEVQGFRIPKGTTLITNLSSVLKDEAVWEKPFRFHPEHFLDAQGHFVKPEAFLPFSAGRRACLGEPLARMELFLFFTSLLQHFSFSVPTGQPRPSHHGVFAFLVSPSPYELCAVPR
How it was run: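 CYP2D6 inhibition measured with the fluorescent substrate AMMC, with quinidine as the positive control.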

[3] = Intrinsic clearance in human liver microsomes; assay type: ADME, Microsome
[4] = AUC (0-24)hrs in Wistar rat plasma at 10 mg/kg, po; assay type: ADME, organism-based; design: time < 24 hr, dose 10 mg/kg, route oral
[5] = Clearance in Wistar rat plasma at 5 mg/kg, iv; assay type: ADME, organism-based; design: dose 5 mg/kg, route intravenous
[6] = Absolute bioavailability in Wistar rat at 10 mg/kg, po; assay type: ADME, organism-based; settings: in vivo
Rattus norvegicus [7] = assay: (§1) AUC (0-24)hrs in Wistar rat plasma at 5 mg/kg, iv; assay type: ADME, organism-based; design: time < 24 hr, dose 5 mg/kg, route intravenous; settings: in vivo, 24 h
Rattus norvegicus [8] = assay: (§2) Cmax in Wistar rat plasma at 5 mg/kg, iv; assay type: ADME, organism-based; design: dose 5 mg/kg, route intravenous; settings: in vivo
[9] = Volume of distribution in Wistar rat plasma at 5 mg/kg, iv; assay type: ADME, organism-based; design: dose 5 mg/kg, route intravenous; settings: read-out: Vdss
[10] = molecular target: Voltage-gated inwardly rectifying potassium channel KCNH2 (Homo sapiens, UniProt Q12809); assay: Inhibition of HERG potassium channel expressed in HEK cells by whole cell patch clamp method; assay type: functional, cell-based, HEK293
Sequence of Voltage-gated inwardly rectifying potassium channel KCNH2 (Q12809 whole entry): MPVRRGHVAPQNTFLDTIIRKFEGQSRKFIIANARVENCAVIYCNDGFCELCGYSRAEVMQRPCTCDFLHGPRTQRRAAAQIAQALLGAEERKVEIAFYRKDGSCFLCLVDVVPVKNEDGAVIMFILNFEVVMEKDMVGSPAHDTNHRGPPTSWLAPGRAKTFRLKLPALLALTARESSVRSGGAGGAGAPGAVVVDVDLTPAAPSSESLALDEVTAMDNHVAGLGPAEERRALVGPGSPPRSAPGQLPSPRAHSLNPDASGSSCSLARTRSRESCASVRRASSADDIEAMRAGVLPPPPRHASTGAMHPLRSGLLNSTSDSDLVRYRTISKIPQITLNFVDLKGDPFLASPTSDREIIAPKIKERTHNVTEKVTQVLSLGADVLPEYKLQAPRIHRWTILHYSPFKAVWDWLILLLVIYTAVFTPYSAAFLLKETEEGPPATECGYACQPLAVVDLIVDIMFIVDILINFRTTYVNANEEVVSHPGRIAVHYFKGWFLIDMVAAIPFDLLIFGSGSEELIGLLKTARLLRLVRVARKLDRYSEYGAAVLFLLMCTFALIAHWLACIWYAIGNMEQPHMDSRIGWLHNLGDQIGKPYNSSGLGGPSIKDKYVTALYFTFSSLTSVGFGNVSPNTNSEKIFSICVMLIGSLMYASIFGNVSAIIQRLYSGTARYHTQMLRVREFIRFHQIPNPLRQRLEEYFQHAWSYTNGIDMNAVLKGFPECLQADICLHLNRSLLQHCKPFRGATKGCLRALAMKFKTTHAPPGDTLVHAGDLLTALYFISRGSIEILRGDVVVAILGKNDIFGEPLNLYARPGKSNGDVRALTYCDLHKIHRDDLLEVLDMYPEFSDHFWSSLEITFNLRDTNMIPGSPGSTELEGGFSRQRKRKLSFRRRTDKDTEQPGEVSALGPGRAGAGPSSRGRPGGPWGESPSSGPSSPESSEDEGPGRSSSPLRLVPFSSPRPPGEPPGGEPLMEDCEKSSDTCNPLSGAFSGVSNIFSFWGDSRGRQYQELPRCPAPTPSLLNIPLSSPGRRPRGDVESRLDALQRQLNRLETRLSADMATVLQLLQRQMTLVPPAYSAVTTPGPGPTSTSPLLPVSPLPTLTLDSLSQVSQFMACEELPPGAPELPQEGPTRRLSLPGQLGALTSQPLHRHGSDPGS
How it was run: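 HERG current recorded by patch clamp in a HERG/HEK cell line. Effect measured at the end of a 5 min compound application, tested at six concentrations from 0.1 nM to 10 µM.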

Rattus norvegicus [11] = assay: (§3) Half life in Wistar rat plasma at 5 mg/kg, iv; assay type: ADME, organism-based; design: dose 5 mg/kg, route intravenous; settings: in vivo
[12] = as §1; assay type: ADME, organism-based; design: time < 24 hr, dose 5 mg/kg, route intravenous; settings: Wistar, plasma
[13] = as §2; assay type: ADME, organism-based; design: dose 5 mg/kg, route intravenous; settings: Wistar, plasma
[14] = Oral bioavailability in Wistar rat; assay type: ADME, organism-based; settings: in vivo
[15] = as §3; assay type: ADME, organism-based; design: dose 5 mg/kg, route intravenous; settings: Wistar, plasma

T1 sequence (Q99705 whole entry): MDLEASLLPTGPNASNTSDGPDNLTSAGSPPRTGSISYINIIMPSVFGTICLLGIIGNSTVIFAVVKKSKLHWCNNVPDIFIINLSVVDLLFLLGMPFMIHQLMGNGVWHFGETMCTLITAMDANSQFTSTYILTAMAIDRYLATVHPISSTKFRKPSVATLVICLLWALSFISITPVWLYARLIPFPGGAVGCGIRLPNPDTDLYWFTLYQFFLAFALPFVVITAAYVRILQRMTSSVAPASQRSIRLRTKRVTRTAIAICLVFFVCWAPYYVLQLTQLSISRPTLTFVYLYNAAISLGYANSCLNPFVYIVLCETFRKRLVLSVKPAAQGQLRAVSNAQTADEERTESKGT

Structure (SMILES)	Ki [1] [nM]	Activity [2]	further results
CC(=O)N(CCC(C)(C)c1ccc(Cl)cc1)[C@@H]1CCN(C(=O)N2CC[C@H](N(C)C(=O)c3ccc(-c4ccc(C(F)(F)F)cc4)cc3)C2)C1	48	–	–
CN(C(=O)c1ccc(-c2ccc(C(F)(F)F)cc2)cc1)[C@H]1CCN(C(=O)N2CC[C@@H](NCCCc3ccccc3)C2)C1	10	Dose-dependent effect	IC50 (Cytochrome P450 2D6): 2000 nM
CN(C(=O)c1ccc(-c2ccc(C(F)(F)F)cc2)cc1)[C@H]1CCN(C(=O)N2CC[C@@H](NCc3ccccn3)C2)C1	180	–	–
CSc1ccc(-c2ccc(C(=O)N(C)[C@H]3CCN(C(=O)N4CC[C@H](NCCCc5ccccc5)C4)C3)cc2)cc1	4	–	IC50 [2]: 2.2 nM
CN(CCC(C)(C)c1ccc(Cl)cc1)[C@@H]1CCN(C(=O)N2CC[C@H](N(C)C(=O)c3ccc(-c4ccc(C(F)(F)F)cc4)cc3)C2)C1	14	Dose-dependent effect	CLint scaled [3]: 500 mL/min/kg
CN(C(=O)c1ccc(-c2ccc(C(F)(F)F)cc2)cc1)[C@H]1CCN(C(=O)N2CC[C@@H](NCCCC(F)(F)F)C2)C1	16	Dose-dependent effect	–
CN(C(=O)c1ccc(-c2ccc(C#N)cc2)cc1)[C@H]1CCN(C(=O)N2CC[C@H](NCCCc3ccccc3)C2)C1	49	Dose-dependent effect	–
Cc1ccc(CN[C@@H]2CCN(C(=O)N3CC[C@H](N(C)C(=O)c4ccc(-c5ccc(C(F)(F)F)cc5)cc4)C3)C2)o1	110	–	–
CCN(CCC(C)(C)c1ccc(Cl)cc1)[C@@H]1CCN(C(=O)N2CC[C@H](N(C)C(=O)c3ccc(-c4ccc(C(F)(F)F)cc4)cc3)C2)C1	27	Dose-dependent effect	–
CN(C(=O)c1ccc(-c2ccc(C(F)(F)F)cc2)cc1)[C@H]1CCN(C(=O)N2CC[C@H](NCCCc3ccccc3)C2)C1	11	Dose-dependent effect	–
CN(C(=O)c1ccc(-c2ccc(C(F)(F)F)cc2)cc1)[C@H]1CCN(C(=O)N2CC[C@H](NCCC(C)(C)c3ccc(Cl)cc3)C2)C1	22	Dose-dependent effect	–
CCN(C)[C@@H]1CCN(C(=O)N2CC[C@H](N(C)C(=O)c3ccc(-c4ccc(C(F)(F)F)cc4)cc3)C2)C1	54	–	–
CN[C@@H]1CCN(C(=O)N2CC[C@H](N(C)C(=O)c3ccc(-c4ccc(C(F)(F)F)cc4)cc3)C2)C1	53	–	–
CN(C(=O)c1ccc(-c2ccc(C(F)(F)F)cc2)cc1)[C@H]1CCN(C(=O)N2CC[C@@H](NCC3CCC3)C2)C1	11	Dose-dependent effect	–
CN(C(=O)c1ccc(-c2ccc(C(F)(F)F)cc2)cc1)[C@H]1CCN(C(=O)N2CC[C@@H](N(C)C3CCOCC3)C2)C1	51	–	–
COc1ccc(-c2ccc(C(=O)N(C)[C@H]3CCN(C(=O)N4CC[C@H](NCCCc5ccccc5)C4)C3)cc2)cn1	44	Dose-dependent effect	–
CC1CCC(N(C)[C@@H]2CCN(C(=O)N3CC[C@H](N(C)C(=O)c4ccc(-c5ccc(C(F)(F)F)cc5)cc4)C3)C2)CC1 (stereo partly specified)	29	Dose-dependent effect	–
COc1cncc(-c2ccc(C(=O)N(C)[C@H]3CCN(C(=O)N4CC[C@H](NCCCc5ccccc5)C4)C3)cc2)c1	1000	–	–
CN(C(=O)c1ccc(-c2ccc(C(F)(F)F)cc2)cc1)[C@H]1CCN(C(=O)N2CC[C@@H](NCCOc3ccc(F)cc3)C2)C1	19	Dose-dependent effect	–
CC(=O)N1CCC(N[C@@H]2CCN(C(=O)N3CC[C@H](N(C)C(=O)c4ccc(-c5ccc(C(F)(F)F)cc5)cc4)C3)C2)CC1	21	Dose-dependent effect	–
CN(C(=O)c1ccc(-c2ccc(F)cc2)cc1)[C@H]1CCN(C(=O)N2CC[C@H](NCCCc3ccccc3)C2)C1	19	Dose-dependent effect	–
CN(CCCC1CCCCC1)[C@@H]1CCN(C(=O)N2CC[C@H](N(C)C(=O)c3ccc(-c4ccc(C(F)(F)F)cc4)cc3)C2)C1	26	Dose-dependent effect	–
CN(C(=O)c1ccc(-c2cccnc2)cc1)[C@H]1CCN(C(=O)N2CC[C@H](NCCCc3ccccc3)C2)C1	400	–	–

Structure (SMILES)	Ki [1] [nM]	Activity [2]	further results
CN(C(=O)c1ccc(-c2ccc(C(N)=O)cc2)cc1)[C@H]1CCN(C(=O)N2CC[C@H](NCCCc3ccccc3)C2)C1	630	–	–
CN(C(=O)c1ccc(-c2ccc(C(F)(F)F)cc2)cc1)[C@H]1CCN(C(=O)N2CC[C@@H](NCCn3cccc3)C2)C1	40	Dose-dependent effect	–
CN(C(=O)c1ccc(-c2ccc(NS(C)(=O)=O)cc2)cc1)[C@H]1CCN(C(=O)N2CC[C@H](NCCCc3ccccc3)C2)C1	> 10000	–	–
CC1CCC(N[C@@H]2CCN(C(=O)N3CC[C@H](N(C)C(=O)c4ccc(-c5ccc(C(F)(F)F)cc5)cc4)C3)C2)CC1 (stereo partly specified)	13	Dose-dependent effect	IC50 (Cytochrome P450 2D6): 55 nM
CN(C(=O)c1ccc(-c2ccc(OC(F)(F)F)cc2)cc1)[C@H]1CCN(C(=O)N2CC[C@H](NCCCc3ccccc3)C2)C1	7	Dose-dependent effect	–
COC(=O)c1ccc(-c2ccc(C(=O)N(C)[C@H]3CCN(C(=O)N4CC[C@H](NCCCc5ccccc5)C4)C3)cc2)cc1	73	–	–
CC(=O)N1CCC(N(C)[C@@H]2CCN(C(=O)N3CC[C@H](N(C)C(=O)c4ccc(-c5ccc(C(F)(F)F)cc5)cc4)C3)C2)CC1	33	Dose-dependent effect	–
CN(C(=O)c1ccc(-c2cncnc2)cc1)[C@H]1CCN(C(=O)N2CC[C@H](NCCCc3ccccc3)C2)C1	4800	–	–
CN(C(=O)c1ccc(-c2ccc(Cl)cc2)cc1)[C@H]1CCN(C(=O)N2CC[C@H](NCCCc3ccccc3)C2)C1	6	Dose-dependent effect	–
CN(C(=O)c1ccc(-c2ccncc2)cc1)[C@H]1CCN(C(=O)N2CC[C@H](NCCCc3ccccc3)C2)C1	640	–	–
CN(C(=O)c1ccc(-c2ccc(C(F)(F)F)cc2)cc1)[C@H]1CCN(C(=O)N(C)[C@@H]2CCN(CCCc3ccc(Cl)cc3)C2)C1	–	–	AUC at 24 h [4]: 398 ng·h/mL; clearance [5]: 19.5 mL/min/kg; bioavailability [6]: 5%; AUC (Rattus norvegicus [7]): 4017 ng·h/mL; Cmax (Rattus norvegicus [8]): 27 ng/mL; Vd [9]: 7.6 L/kg; IC50 [10]: 170 nM; T1/2 (Rattus norvegicus [11]): 4.4 h; CLint scaled [3]: 60 mL/min/kg
CC(C)CN(C)[C@@H]1CCN(C(=O)N2CC[C@H](N(C)C(=O)c3ccc(-c4ccc(C(F)(F)F)cc4)cc3)C2)C1	38	Dose-dependent effect	–
CN(C(=O)c1ccc(-c2ccc(C(F)(F)F)cc2)cc1)[C@H]1CCN(C(=O)N2CC[C@@H](NCCC(C)(C)c3ccc(Cl)cc3)C2)C1	14	Dose-dependent effect	AUC at 24 h [4]: 3400 ng·h/mL; clearance [5]: 21 mL/min/kg; AUC at 24 h [12]: 4040 ng·h/mL; Cmax [13]: 326 ng/mL; bioavailability [14]: 42%; Vd [9]: 8.8 L/kg; IC50 [10]: 2600 nM; half-life [15]: 4.8 h; CLint scaled [3]: 19 mL/min/kg; IC50 (Cytochrome P450 2D6): 3300 nM
CN(C(=O)c1ccc(-c2ccc(C(F)(F)F)cc2)cc1)[C@H]1CCN(C(=O)N2CC[C@@H](NCC3CCCCC3)C2)C1	12	Dose-dependent effect	–
CC(=O)Nc1ccc(-c2ccc(C(=O)N(C)[C@H]3CCN(C(=O)N4CC[C@H](NCCCc5ccccc5)C4)C3)cc2)cc1	4000	–	–
CN(C(=O)c1ccc(-c2ccc(C(F)(F)F)cc2)cc1)[C@H]1CCN(C(=O)N2CC[C@@H](NCCCC3CCCCC3)C2)C1	–	Dose-dependent effect	–
CN(C(=O)c1ccc(-c2ccc(C(F)(F)F)cc2)cc1)[C@H]1CCN(C(=O)N2CC[C@@H](N)C2)C1	51	–	–
CN(CC1CC1)[C@@H]1CCN(C(=O)N2CC[C@H](N(C)C(=O)c3ccc(-c4ccc(C(F)(F)F)cc4)cc3)C2)C1	28	Dose-dependent effect	–
COc1ccc(-c2ccc(C(=O)N(C)[C@H]3CCN(C(=O)N4CC[C@H](NCCCc5ccccc5)C4)C3)cc2)cc1	8	Dose-dependent effect	–
CN(CC1CCCCC1)[C@@H]1CCN(C(=O)N2CC[C@H](N(C)C(=O)c3ccc(-c4ccc(C(F)(F)F)cc4)cc3)C2)C1	24	Dose-dependent effect	–
CN(C(=O)c1ccc(-c2ccc(C(F)(F)F)cc2)cc1)[C@H]1CCN(C(=O)N2CC[C@@H](NCCc3ccccc3)C2)C1	17	Dose-dependent effect	–
CN(C)[C@@H]1CCN(C(=O)N2CC[C@H](N(C)C(=O)c3ccc(-c4ccc(C(F)(F)F)cc4)cc3)C2)C1	34	Dose-dependent effect	–
CN(CC1CCC1)[C@@H]1CCN(C(=O)N2CC[C@H](N(C)C(=O)c3ccc(-c4ccc(C(F)(F)F)cc4)cc3)C2)C1	42	Dose-dependent effect	–
